Measurements published in the RNAGym collection of RNA variant scans (doi:10.1002/anie.201605470).

B1: Osa-1-4 twister ribozyme (parent)
chain: CCGCCUAACACUGCCAAUGCCGGUCCCAAGCCCGGAUAAAAGUGGAGGGGGCGG

Variants of: B1
Assay: self-cleavage, relative activity (ratio to wild type); higher = more cleavage; co-transcriptional
Summary of the method: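 A DNA template for a 54-nucleotide Oryza sativa twister ribozyme was synthesised with 97 % wild-type base and 1 % of each other base at the 48 positions downstream of the cleavage site. It was transcribed in vitro for 2 h at 37 °C, allowing co-transcriptional self-cleavage, then reverse-transcribed with a template-switching oligonucleotide, PCR-amplified and deep-sequenced. Cleavage status was scored from reads with or without upstream sequence. Relative activity is fraction cleaved normalised to wild type.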

Row | Variant | self-cleavage
1 | G19C G44A | 0.07
2 | G19C G44C | 0.14
3 | G19C G51U | 0.04
4 | G19C G51A | 0.08
5 | G19C G51C | 0.03
6 | C20A G42A | 0.59
7 | C20A G42C | 0.17
8 | U18A U43A | 0.83
9 | U18A U43C | 0.36
10 | U18A U43G | 0.58
11 | G19A G42U | 0.06
12 | G19A G42A | 0.1
13 | G19A G42C | 0.09
14 | C20A G13U | 0.02
15 | C20A G13A | 0.13
16 | C20A G13C | 0.01
17 | G19U G42U | 0.04
18 | G19U G42C | 0.06
19 | G19U G42A | 0.06
20 | G19C U18G | 0.91
21 | G19C U18A | 0.66
22 | G19C U18C | 0.39
23 | U18A | 0.95
24 | U18G | 0.84

Row | Variant | self-cleavage
25 | U18C | 0.96
26 | G19A G49U | 0.08
27 | G19A G49C | 0.09
28 | G19A G49A | 0.08
29 | G19A G50A | 0.92
30 | G19A G50U | 0.56
31 | G19A G50C | 0.27
32 | G19C G30A | 0.02
33 | G19C G30C | 0.03
34 | G19C G30U | 0.02
35 | G19U G54C | 0.1
36 | G19U G54A | 0.16
37 | G19U G54U | 0.54
38 | G19A G45A | 0.07
39 | G19A G45C | 0.06
40 | G19A G45U | 0.06
41 | G19C U24G | 0.04
42 | G19C U24C | 0.04
43 | G19C U24A | 0.04
44 | A17U G19C | 0.43
45 | A17U G19A | 0.83
46 | A17U G19U | 0.38
47 | G19U G45U | 0.04
48 | G19U G45C | 0.04

Row | Variant | self-cleavage
49 | G19U G45A | 0.03
50 | G19A G48U | 0.06
51 | G19A G48C | 0.06
52 | G19A G48A | 0.06
53 | A17U C52A | 1.02
54 | A17U C52G | 0.98
55 | A17U C52U | 1.01
56 | G19A G51C | 0.08
57 | G19A G51A | 0.33
58 | G19A G51U | 0.17
59 | G19U U37C | 0.84
60 | G19U U37A | 0.15
61 | G19U U37G | 0.53
62 | U18G U24C | 0.38
63 | U18G U24G | 0.05
64 | U18G U24A | 0.53
65 | G19A G53C | 0.09
66 | G19A G53A | 0.18
67 | G19A G53U | 0.13
68 | G19C G53A | 0.06
69 | G19C G53U | 0.05
70 | G19C G53C | 0.04
71 | G19U G23C | 0.04
72 | G19U G23A | 0.07

Row | Variant | self-cleavage
73 | G19U G23U | 0.04
74 | U18G U37A | 0.59
75 | U18G U37C | 0.86
76 | U18G U37G | 0.85
77 | G19A | 0.99
78 | G19C | 0.27
79 | G19U | 0.57
80 | A17U G23C | 0.06
81 | A17U G23U | 0.13
82 | A17U G23A | 0.56
83 | G19U G50U | 0.21
84 | G19U G50C | 0.1
85 | G19U G50A | 0.59
86 | G19C U37C | 0.64
87 | G19C U37G | 0.24
88 | G19C U37A | 0.46
89 | G19C G50U | 0.07
90 | G19C G50C | 0.06
91 | G19C G50A | 0.24
92 | G19A G35A | 0.83
93 | G19A G35U | 0.2
94 | G19A G35C | 0.68
95 | C20A G19C | 0.31
96 | C20A G19U | 0.78

Row | Variant | self-cleavage
97 | C20A G19A | 0.86
98 | A17U U37A | 0.73
99 | A17U U37G | 1.01
100 | A17U U37C | 1.06
101 | C20A C31U | 0.81
102 | C20A C31G | 0.14
103 | C20A C31A | 0.04
104 | C20A G23U | 0.1
105 | C20A G23C | 0.03
106 | C20A G23A | 0.18
107 | A17U G13A | 0.14
108 | A17U G13U | 0.03
109 | A17U G13C | 0.03
110 | C20A C9G | 0.68
111 | C20A C9U | 0.53
112 | C20A C9A | 0.29
113 | A17U G45C | 0.06
114 | A17U G45U | 0.18
115 | A17U G45A | 0.54
116 | U18C U43A | 0.65
117 | U18C U43C | 0.35
118 | U18C U43G | 0.3
119 | G19U G49U | 0.03
120 | G19U G49A | 0.04

Row | Variant | self-cleavage
121 | G19U G49C | 0.04
122 | A17U G30U | 0.04
123 | A17U G30A | 0.05
124 | A17U G30C | 0.06
125 | A17U G48C | 0.13
126 | A17U G48A | 0.16
127 | A17U G48U | 0.08
128 | G19A G44U | 0.4
129 | G19A G44A | 0.23
130 | G19A G44C | 0.72
131 | U18G U43G | 0.77
132 | U18G U43C | 0.67
133 | U18G U43A | 0.76
134 | G19U U24C | 0.07
135 | G19U U24G | 0.07
136 | G19U U24A | 0.05
137 | C20A C33G | 0.05
138 | C20A C33U | 0.76
139 | C20A C33A | 0.08
140 | G19C G48U | 0.03
141 | G19C G48C | 0.02
142 | G19C G48A | 0.02
143 | A17U C33U | 0.85
144 | G19A U24G | 0.09

Row | Variant | self-cleavage
145 | G19A U24A | 0.08
146 | G19A U24C | 0.08
147 | A17U G51C | 0.19
148 | A17U G51U | 0.38
149 | A17U G51A | 0.67
150 | G19C G45U | 0.03
151 | G19C G45A | 0.03
152 | G19C G45C | 0.03
153 | G19U G35C | 0.6
154 | G19U G35U | 0.76
155 | G19U G35A | 0.21
156 | G19C G22A | 0.06
157 | G19C G22U | 0.03
158 | G19C G22C | 0.03
159 | G19U G44C | 0.34
160 | G19U G44U | 0.19
161 | G19U G44A | 0.1
162 | U18C U37C | 0.97
163 | U18C U37A | 0.69
164 | U18C U37G | 0.95
165 | U18C U24C | 0.24
166 | U18C U24G | 0.02
167 | U18C U24A | 0.21
